# Assay results: ChEMBL document CHEMBL4406919, “Structure-Based Design of Selective, Covalent G Protein-Coupled Receptor Kinase 5 Inhibitors” (ACS Med Chem Lett, 2019)
# pIC50: −log10 of the molar value.
# Target: T1, Rhodopsin kinase GRK1 (Bos taurus, UniProt P28327)
# T1 sequence (P28327 whole entry): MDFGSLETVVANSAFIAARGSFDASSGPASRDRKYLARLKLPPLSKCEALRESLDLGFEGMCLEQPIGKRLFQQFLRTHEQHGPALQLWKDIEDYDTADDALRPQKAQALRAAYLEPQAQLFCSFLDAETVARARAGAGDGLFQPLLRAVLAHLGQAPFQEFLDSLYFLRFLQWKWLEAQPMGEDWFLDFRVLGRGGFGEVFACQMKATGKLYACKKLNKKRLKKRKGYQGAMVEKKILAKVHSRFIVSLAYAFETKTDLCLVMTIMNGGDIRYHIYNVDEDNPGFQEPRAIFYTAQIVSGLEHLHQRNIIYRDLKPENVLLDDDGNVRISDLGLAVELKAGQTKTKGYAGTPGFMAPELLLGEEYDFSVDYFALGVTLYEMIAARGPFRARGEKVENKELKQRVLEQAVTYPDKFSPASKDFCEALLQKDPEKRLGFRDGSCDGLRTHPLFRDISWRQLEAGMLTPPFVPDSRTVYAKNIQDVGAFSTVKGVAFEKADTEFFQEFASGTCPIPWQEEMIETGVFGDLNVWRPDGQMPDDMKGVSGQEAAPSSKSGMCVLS
# Assay: Displacement of BODIPY TR-ADP from bovine GRK1 (1 to 535 residues) preincubated for 10 mins followed by compound addition and measured after 10 to 15 mins by fluorescence polarization displacement assay
row,pIC50,SMILES
1,6.89,COc1cc2c(cc1Nc1nc(Nc3ccsc3C(N)=O)c3cc[nH]c3n1)N(C(=O)CN(C)C)CCC2(C)C [GSK-2163632A]
2,< 4.00,CCCN1CCC(c2ccc(Nc3nc(Nc4cc(F)ccc4C(N)=O)c4cc[nH]c4n3)c(OC)c2)CC1 [GSK-1326255A]

# Target: T2, G protein-coupled receptor kinase 5 (Homo sapiens, UniProt P34947)
# T2 sequence (P34947 whole entry): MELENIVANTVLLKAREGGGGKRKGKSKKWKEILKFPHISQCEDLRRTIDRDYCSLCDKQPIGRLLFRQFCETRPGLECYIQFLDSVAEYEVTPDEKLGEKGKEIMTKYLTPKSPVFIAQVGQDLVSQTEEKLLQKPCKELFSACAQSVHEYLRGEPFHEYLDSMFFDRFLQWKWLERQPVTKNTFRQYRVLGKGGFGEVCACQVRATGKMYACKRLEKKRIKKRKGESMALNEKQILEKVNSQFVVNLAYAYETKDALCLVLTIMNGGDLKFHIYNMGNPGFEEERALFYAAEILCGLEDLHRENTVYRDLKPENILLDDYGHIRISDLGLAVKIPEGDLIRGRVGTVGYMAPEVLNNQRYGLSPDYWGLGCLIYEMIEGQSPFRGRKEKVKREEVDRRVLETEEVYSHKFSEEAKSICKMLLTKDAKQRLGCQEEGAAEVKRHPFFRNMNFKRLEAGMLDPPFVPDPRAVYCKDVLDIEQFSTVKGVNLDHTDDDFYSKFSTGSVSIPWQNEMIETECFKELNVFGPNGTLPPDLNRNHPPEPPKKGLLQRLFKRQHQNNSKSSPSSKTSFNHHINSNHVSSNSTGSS
# Assay: Displacement of BODIPY TR-ADP from GRK5 (unknown origin) preincubated for 10 mins followed by compound addition and measured after 10 to 15 mins by fluorescence polarization displacement assay
row,pIC50,SMILES
1,5.49,COc1cc2c(cc1Nc1nc(Nc3ccsc3C(N)=O)c3cc[nH]c3n1)N(C(=O)CN(C)C)CCC2(C)C [GSK-2163632A]
2,5.60,CCCN1CCC(c2ccc(Nc3nc(Nc4cc(F)ccc4C(N)=O)c4cc[nH]c4n3)c(OC)c2)CC1 [GSK-1326255A]
3,5.49,CCCN1CCC(Oc2cc(Nc3nc(Nc4cccc(F)c4C(N)=O)c4cc[nH]c4n3)c(OC)cc2Cl)CC1 [GSK-1713088A]

# Target: T2, G protein-coupled receptor kinase 5
# Assay: Inhibition of human GRK5 using tubulin as substrate measured after 4 hrs by [gamma-32P]-ATP assay
row,pIC50,SMILES
1,< 4.00,CC#CC(=O)NCc1ccc(OC)c(Nc2nc(Nc3ccccc3C(=O)NC)c3cc[nH]c3n2)c1
2,5.15,C=CS(=O)(=O)NCc1ccc(OC)c(Nc2nc(Nc3ccccc3C(=O)NC)c3cc[nH]c3n2)c1
3,< 4.00,CCC(=O)NCc1ccc(OC)c(Nc2nc(Nc3ccccc3C(=O)NC)c3cc[nH]c3n2)c1
4,5.32,CNC(=O)c1ccccc1Nc1nc(Nc2cc(CNC(=O)/C=C/CN(C)C)ccc2OC)nc2[nH]ccc12
5,< 4.00,CCC(=O)NCc1ccc(Nc2nc(Nc3ccccc3C(=O)NC)c3cc[nH]c3n2)c(OC)c1

# Target: T1, Rhodopsin kinase GRK1
# Assay: Inhibition of bovine GRK1 using tubulin as substrate measured after 4 hrs by [gamma-32P]-ATP assay
# In short: (§1)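 Radiometric kinase assay using tubulin as phosphoacceptor and [γ-32P]ATP. Inhibitor was preincubated with the kinase for the stated time (here 4 h) before the reaction. IC50 came from dose–response curves. Most runs were three independent experiments in duplicate; some GRK5/GRK6 4 h runs were done twice in duplicate.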
row,pIC50,SMILES
1,5.68,COc1ccc(NC(=O)/C=C/CN(C)C)cc1Nc1nc(Nc2ccccc2C(N)=O)c2cc[nH]c2n1
2,6.12,COc1cc(NC(=O)/C=C/CN(C)C)ccc1Nc1nc(Nc2ccccc2C(N)=O)c2cc[nH]c2n1

# Target: T3, Beta-adrenergic receptor kinase 1 (Bos taurus, UniProt P21146)
# T3 sequence (P21146 whole entry): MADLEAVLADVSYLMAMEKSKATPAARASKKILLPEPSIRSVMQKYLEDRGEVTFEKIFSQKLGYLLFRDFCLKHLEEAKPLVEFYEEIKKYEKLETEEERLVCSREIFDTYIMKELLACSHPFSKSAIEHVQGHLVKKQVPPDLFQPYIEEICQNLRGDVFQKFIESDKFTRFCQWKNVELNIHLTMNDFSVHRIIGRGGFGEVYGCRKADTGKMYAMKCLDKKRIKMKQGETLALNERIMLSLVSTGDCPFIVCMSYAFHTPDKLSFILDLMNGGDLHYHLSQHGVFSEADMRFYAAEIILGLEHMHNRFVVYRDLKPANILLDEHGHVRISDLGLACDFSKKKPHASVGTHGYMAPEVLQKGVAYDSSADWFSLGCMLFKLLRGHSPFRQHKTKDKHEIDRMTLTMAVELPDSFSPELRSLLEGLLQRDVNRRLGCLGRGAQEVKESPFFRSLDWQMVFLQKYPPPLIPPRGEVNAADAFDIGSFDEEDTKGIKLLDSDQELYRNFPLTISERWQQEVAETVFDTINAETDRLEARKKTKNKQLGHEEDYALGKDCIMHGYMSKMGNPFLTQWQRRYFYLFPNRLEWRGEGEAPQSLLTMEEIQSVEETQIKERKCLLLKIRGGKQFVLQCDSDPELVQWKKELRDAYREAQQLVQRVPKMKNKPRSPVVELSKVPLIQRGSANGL
# Assay: Inhibition of bovine GRK2 using tubulin as substrate measured after 4 hrs by [gamma-32P]-ATP assay
# In short: as §1
row,pIC50,SMILES
1,5.57,COc1ccc(NC(=O)/C=C/CN(C)C)cc1Nc1nc(Nc2ccccc2C(N)=O)c2cc[nH]c2n1
2,6.17,COc1cc(NC(=O)/C=C/CN(C)C)ccc1Nc1nc(Nc2ccccc2C(N)=O)c2cc[nH]c2n1
3,5.49,C=CC(=O)NCc1ccc(OC)c(Nc2nc(Nc3ccccc3C(=O)NC)c3cc[nH]c3n2)c1
4,< 4.00,C=CC(=O)NCc1ccc(Nc2nc(Nc3ccccc3C(=O)NC)c3cc[nH]c3n2)c(OC)c1
5,< 4.00,C=CS(=O)(=O)NCc1ccc(Nc2nc(Nc3ccccc3C(=O)NC)c3cc[nH]c3n2)c(OC)c1

# Continued, compound first:
row,SMILES,pIC50
1,CC#CC(=O)NCc1ccc(OC)c(Nc2nc(Nc3ccccc3C(=O)NC)c3cc[nH]c3n2)c1,< 4.00
2,CC#CC(=O)NCc1ccc(Nc2nc(Nc3ccccc3C(=O)NC)c3cc[nH]c3n2)c(OC)c1,< 4.00
3,C=CS(=O)(=O)NCc1ccc(OC)c(Nc2nc(Nc3ccccc3C(=O)NC)c3cc[nH]c3n2)c1,< 4.00
4,CCC(=O)NCc1ccc(OC)c(Nc2nc(Nc3ccccc3C(=O)NC)c3cc[nH]c3n2)c1,5.54
5,CNC(=O)c1ccccc1Nc1nc(Nc2cc(CNC(=O)/C=C/CN(C)C)ccc2OC)nc2[nH]ccc12,5.68
6,CCC(=O)NCc1ccc(Nc2nc(Nc3ccccc3C(=O)NC)c3cc[nH]c3n2)c(OC)c1,< 4.00
7,CNC(=O)c1ccccc1Nc1nc(Nc2ccc(CNC(=O)/C=C/CN(C)C)cc2OC)nc2[nH]ccc12,< 4.00

# Tested on: not listed separately
# Assay: Inhibition of bovine GRK6 using tubulin as substrate measured after 4 hrs by [gamma-32P]-ATP assay
# Set-up: species or system Bos taurus
# In short: as §1
row,pIC50,SMILES
1,6.39,C=CC(=O)Nc1ccc(Nc2nc(Nc3ccccc3C(N)=O)c3cc[nH]c3n2)c(OC)c1
2,4.74,C=CC(=O)NCc1ccc(OC)c(Nc2nc(Nc3ccccc3C(=O)NC)c3cc[nH]c3n2)c1
3,< 4.00,C=CC(=O)NCc1ccc(Nc2nc(Nc3ccccc3C(=O)NC)c3cc[nH]c3n2)c(OC)c1
4,5.11,C=CS(=O)(=O)NCc1ccc(Nc2nc(Nc3ccccc3C(=O)NC)c3cc[nH]c3n2)c(OC)c1
5,< 4.00,CCC(=O)Nc1ccc(OC)c(Nc2nc(Nc3ccccc3C(N)=O)c3cc[nH]c3n2)c1

# Continued, compound first:
row,SMILES,pIC50
1,CC#CC(=O)NCc1ccc(OC)c(Nc2nc(Nc3ccccc3C(=O)NC)c3cc[nH]c3n2)c1,< 4.00
2,CC#CC(=O)NCc1ccc(Nc2nc(Nc3ccccc3C(=O)NC)c3cc[nH]c3n2)c(OC)c1,< 4.00
3,C=CS(=O)(=O)NCc1ccc(OC)c(Nc2nc(Nc3ccccc3C(=O)NC)c3cc[nH]c3n2)c1,5.60
4,CCC(=O)NCc1ccc(OC)c(Nc2nc(Nc3ccccc3C(=O)NC)c3cc[nH]c3n2)c1,< 4.00
5,CNC(=O)c1ccccc1Nc1nc(Nc2cc(CNC(=O)/C=C/CN(C)C)ccc2OC)nc2[nH]ccc12,5.59
6,CCC(=O)NCc1ccc(Nc2nc(Nc3ccccc3C(=O)NC)c3cc[nH]c3n2)c(OC)c1,< 4.00
7,CNC(=O)c1ccccc1Nc1nc(Nc2ccc(CNC(=O)/C=C/CN(C)C)cc2OC)nc2[nH]ccc12,< 4.00

# Target: G protein-coupled receptor kinase 5 (Bos taurus, UniProt P43249, C474S)
# Sequence (P43249 whole entry C474S): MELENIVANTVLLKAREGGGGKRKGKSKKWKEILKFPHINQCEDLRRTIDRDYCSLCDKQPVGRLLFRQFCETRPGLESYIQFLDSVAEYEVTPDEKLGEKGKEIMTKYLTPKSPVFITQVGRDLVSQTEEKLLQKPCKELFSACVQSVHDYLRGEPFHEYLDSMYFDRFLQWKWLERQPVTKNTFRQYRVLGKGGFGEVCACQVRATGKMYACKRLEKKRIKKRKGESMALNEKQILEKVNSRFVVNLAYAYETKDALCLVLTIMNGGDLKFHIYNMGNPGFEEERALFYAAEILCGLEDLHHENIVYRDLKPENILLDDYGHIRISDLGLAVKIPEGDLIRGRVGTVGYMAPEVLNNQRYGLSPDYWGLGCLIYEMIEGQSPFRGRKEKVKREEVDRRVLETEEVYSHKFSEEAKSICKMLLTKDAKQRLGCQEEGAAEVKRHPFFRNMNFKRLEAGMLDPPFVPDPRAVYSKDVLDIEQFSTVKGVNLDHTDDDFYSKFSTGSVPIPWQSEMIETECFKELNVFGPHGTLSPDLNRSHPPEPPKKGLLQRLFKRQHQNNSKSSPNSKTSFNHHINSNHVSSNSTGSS
# Assay: Inhibition of bovine GRK5 C474S mutant using tubulin as substrate measured after 4 hrs by [gamma-32P]-ATP assay
row,pIC50,SMILES
1,4.00,CCC(=O)NCc1ccc(Nc2nc(Nc3ccccc3C(=O)NC)c3cc[nH]c3n2)c(OC)c1

# Tested on: not listed separately
# Assay: Selectivity index, ratio of IC50 for bovine GRK2 to IC50 for human GRK5
# In short: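 Selectivity is the GRK2 IC50 divided by the GRK5 IC50. Both values come from the tubulin/[γ-32P]ATP radiometric assay. The GRK5 value used is from the longest inhibitor preincubation tested.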
row,Ratio IC50,SMILES
1,> 14,C=CS(=O)(=O)NCc1ccc(OC)c(Nc2nc(Nc3ccccc3C(=O)NC)c3cc[nH]c3n2)c1
2,< 0.01,CCC(=O)NCc1ccc(OC)c(Nc2nc(Nc3ccccc3C(=O)NC)c3cc[nH]c3n2)c1
3,0.4,CNC(=O)c1ccccc1Nc1nc(Nc2cc(CNC(=O)/C=C/CN(C)C)ccc2OC)nc2[nH]ccc12
